Screening results from PubChem BioAssay.
ABHD4 inh: inhibitors of mouse ABHD4; Q8VD66; purified mABHD4, FP-Rh probe fluorescence polarization; inhibition, % at 8.92 µM; actives 0.54% (n = 370,000);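 active means inhibition exceeding the mean over every tested compound plus 3 SD, cut at about 30% in these data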
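assay system = mABHD4 protein | compound dosing = single nominal dose of 8.92 µM, 0.89% DMSO final | read-out basis = percent inhibition of probe binding, normalized to plate controls | schedule = Enzyme–compound pre-incubation 45 min, then probe 60 min, both 25 °C | detection = fluorescence polarization, excitation 525 nm, emission 598 nm, BODIPY TMR filters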
pPAFAH FP inh: inhibitors of human plasma PAF acetylhydrolase (pPAFAH); Q13093; recombinant pPAFAH, FP-rhodamine probe fluorescence polarization; inhibition, % at 3.39 µM; actives 1.5% (n = 330,000);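 active means inhibition above the mean inhibition across the screen plus 3 SD, cut at about 25% in these data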;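 further: inhibitors block binding of the rhodamine activity-based probe so polarization drops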
TCR-CD3 inh: human TCR-CD3 binding inhibition; TAMRA-labeled TCR probe fluorescence, biochemical; inhibition, % at 9.4 µM; actives 0.37% (n = 360,000); AID 651800; in the data active means inhibition above about 19%;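 further: recombinant mutant TCR 2C K166C tagged with TAMRA read by polarization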
HTRA1 inh: inhibitors of human serine peptidase HTRA1 | Q92743 | recombinant HTRA1, FP-rhodamine activity-based probe, fluorescence polarization | actives 0.5% (n = 340,000) | inhibition, % at 5.96 µM | AID 504803; in the data active means inhibition above about 36%
Target sequence (Q92743 whole entry, looked up): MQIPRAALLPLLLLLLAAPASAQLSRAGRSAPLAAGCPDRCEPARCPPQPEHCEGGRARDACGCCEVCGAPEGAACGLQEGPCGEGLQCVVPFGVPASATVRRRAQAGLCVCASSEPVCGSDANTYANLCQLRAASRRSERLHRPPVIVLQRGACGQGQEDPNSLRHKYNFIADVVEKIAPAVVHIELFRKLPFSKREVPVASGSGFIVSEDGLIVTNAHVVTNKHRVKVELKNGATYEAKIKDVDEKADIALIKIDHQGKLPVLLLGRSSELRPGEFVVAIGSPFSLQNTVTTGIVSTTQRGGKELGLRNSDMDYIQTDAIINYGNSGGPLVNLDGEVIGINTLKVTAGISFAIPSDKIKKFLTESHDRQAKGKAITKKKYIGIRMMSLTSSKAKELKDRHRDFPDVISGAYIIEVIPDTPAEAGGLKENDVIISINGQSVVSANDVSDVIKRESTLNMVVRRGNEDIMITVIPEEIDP
SIAE primary: inhibitors of human sialic acid acetylesterase SIAE | Q9HAT2 | SIAE FP-Rh probe binding, fluorescence polarization | inhibition, % at 9.66 µM | actives 0.69% (n = 370,000) | AID 1053197;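 active means inhibition above a cutoff: mean of compounds within the control limits plus 3 SD of those, cut at about 17% in these data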
Hits are given with their value; n = inactive; x = no result given. Compounds with a hit are over-represented: about 2.3% of the library has one in this group of screens.

SMILES	ABHD4 inh	pPAFAH FP inh	TCR-CD3 inh	HTRA1 inh	SIAE primary
O=C(O)CN1C(=O)/C(=C\c2ccccc2OCc2ccc(Cl)cc2Cl)SC1=S	n	34	n	n	n
Cc1ccc(-n2c(SCC(=O)Nc3ccc4cn[nH]c4c3)nnc2-c2ccccc2)cc1	n	x	x	x	n
Cc1cc(=O)oc2c3c(cc(OCC(=O)NCc4ccccc4)c12)OC(C)(C)CC3	n	33	n	n	n
COc1cc(/C=N/NC(=O)c2ccccc2)ccc1O	n	n	n	n	n
O=C(O)c1ccc2c(c1)C(=O)/C(=C/c1ccccc1)C2=O	31	27	n	n	n
CCOc1cccc(/C=N/NC(=O)c2ccc3c(c2)OCCO3)c1O	n	n	n	n	n
COc1ccc(/C=C/C(=O)Nc2ccc(N3CCOCC3)cc2)cc1	n	n	n	n	n
COC(C/C=C\C(=O)COCc1ccccc1)OC	x	25	x	x	x
COC(=O)C1CN(Cc2ccc(Cl)cc2)CCS(=O)(=O)N1Cc1cn(Cc2ccc(F)cc2)nn1 (stereo not drawn)	n	x	x	x	n
O=C(N/N=C/c1cc(Cl)cc([N+](=O)[O-])c1O)c1cc(-c2ccccn2)nc2ccccc12	x	27	x	n	x
CCOC(=O)c1cc(-c2ccc(OC)cc2)nn1-c1ccc(C(=O)O)cc1	n	31	n	n	n
C=CCNC(=O)NC[C@@]1(C(=O)OC)CC(=O)N(C)[C@@H]1c1ccccc1	n	x	x	x	n
Cc1ccc2c(c1)-c1c(ssc1=S)C(C)(C)N2C(=O)c1ccco1	n	n	n	n	n
Cc1cc(C(=O)CSc2nc(N)cc(N)n2)c(C)n1CC1CCCO1 (stereo not drawn)	n	n	n	n	n
COc1ccc(NC(=O)COC(=O)CCC2CCCCC2)cc1	n	32	n	n	n
CC[n+]1ccc(C)c2cc(S(=O)C(F)(F)F)ccc21 (stereo not drawn)	x	n	x	42	x
COC(=O)[C@H](CC(C)C)N(Cc1cn(Cc2ccccc2)nn1)S(=O)(=O)c1ccc(F)cc1Br	n	x	x	x	n
Oc1ccc2ccccc2c1C=NN1CCN(Cc2ccc(Cl)cc2)CC1	n	x	x	x	n
CCCn1c(/N=C/c2ccccc2O)nc2ccccc21	n	n	n	n	n
O=C1c2ccccc2C(=O)c2c([N+](=O)[O-])ccc(O)c21	n	27	n	n	n
CCN(CC)c1ccc2cc(NC(=O)CCC(=O)O)c(=O)oc2c1	58	n	n	n	n
Cn1nnnc1Sc1ncnc2scc(-c3ccc(F)cc3)c12	n	29	n	n	n
Nc1c(C(=O)OCC(=O)Nc2cccc([N+](=O)[O-])c2)[nH]c(=O)[nH]c1=O	x	25	x	n	x
Cc1ccc(NCC(=O)N/N=C\C(Br)=C\c2ccccc2)cc1	n	27	n	n	n
CCCCOC(=O)c1ccc(NC(=O)Nc2ccc(OC)c(OC)c2)cc1	n	n	n	n	20
SMILES	ABHD4 inh	pPAFAH FP inh	TCR-CD3 inh	HTRA1 inh	SIAE primary
COc1ccc(NS(=O)(=O)c2cccc(C(=O)NNC(=O)c3cccc(NC(C)=O)c3)c2)cc1	n	32	n	n	n
COc1ccccc1-n1c(SCC(=O)N2CCOCC2)nc(O)cc1=O	n	34	n	n	n
Cc1cc(=O)n2nc(N3CCCC(C(=O)Nc4cccc(C)c4C)C3)sc2n1 (stereo not drawn)	n	x	n	x	n
O=C(COC(=O)Cc1ccsc1)NC1CCCCCC1	n	30	n	n	n
COc1ccccc1C(CNC(=O)c1cccc(S(=O)(=O)Nc2ccc(C)cc2)c1)N1CCCC1 (stereo not drawn)	n	31	n	n	n
COc1cncc(C#Cc2ccccn2)c1	n	x	n	x	n
COc1ccc(C2CC(c3ccccc3)=NN2c2ccc(Cl)c(C(=O)O)c2)cc1 (stereo not drawn)	n	34.0	n	n	n
COc1ccc(NC(=O)COC(=O)/C=C/c2ccccc2[N+](=O)[O-])cc1OC	n	29.7	n	n	n
CCOc1cc(/C=N/N=C2/NC(=O)C(CC(=O)O)S2)ccc1OCc1ccccc1Cl (stereo not drawn)	n	25.7	n	n	n
CCc1nc(N2CCN(S(=O)(=O)c3ccc(Br)cc3)CC2)c2c(C)c(C)sc2n1	n	n	n	n	n
CCOC(=O)[C@@]12CN(C(=O)OC(C)(C)C)CC=C1N(Cc1ccc(OC)cc1)C(=O)[C@H]2CC(=O)NCc1ccccc1	n	x	x	x	n
CCOc1cc(/C=C(/NC(C)=O)C(=O)O)cc(Cl)c1OCc1ccc(Br)cc1	n	31	n	n	n
CCCCCCCCN1C(=O)[C@@H](CC(=O)NCCCCc2ccccc2)C[C@@]2(C(=O)OC)C1=C[C@H](COCc1ccccc1)O[C@@H]2C	n	x	x	x	n
Cc1cccc(Cl)c1NC(=O)NCCCN1CCCCC1C (stereo not drawn)	n	x	n	x	n
CN1CCC(N[C@@H](Cc2ccccc2)C(=O)NCC(c2ccccc2)c2ccccc2)(C(=O)NC2CCCCC2)CC1	n	x	x	x	n
O=S(=O)(Nc1ccccc1)c1ccc(NS(=O)(=O)c2c(F)cccc2F)cc1	n	28	n	n	n
O=C(COC(=O)c1cc(-c2ccco2)nc2ccccc12)NCc1ccc2c(c1)OCO2	n	26	n	n	n
CSc1nsc(/C=C/Nc2ccc(F)cc2)c1C#N	n	n	n	n	n
CC(OC(=O)c1ccc([N+](=O)[O-])s1)C(=O)Nc1ncc(Cl)cc1Cl (stereo not drawn)	n	26	n	n	n
CN(C)S(=O)(=O)c1cccc(-c2nnc(SCCNCCO)n2-c2ccc(F)cc2)c1	31	n	n	n	n
Cc1ccc(OC(C)C(=O)Nc2ncc(Cl)cc2Cl)c([N+](=O)[O-])n1 (stereo not drawn)	n	n	n	n	n
COc1ccc(C)cc1NC(=O)c1ccc(NS(=O)(=O)c2c(C)noc2C)cc1	n	n	n	n	n
CCOC(=O)CC[C@@H]1CC[C@]2(CCCN(C(=O)C(C)(C)C)C2)O1	n	x	x	x	n
Cc1cc(F)ccc1NC(=O)c1ccc(NS(=O)(=O)c2cc(C(C)(C)C)ccc2C)cc1	n	25	n	n	n
Cc1ccc(C(=O)Oc2cc(C)[nH]c(=O)c2[N+](=O)[O-])cc1	n	29	n	n	n
SMILES	ABHD4 inh	pPAFAH FP inh	TCR-CD3 inh	HTRA1 inh	SIAE primary
Cc1cccc(NS(=O)(=O)c2cc(C(=O)OCC(=O)Nc3cc(C)on3)ccc2C)c1	n	33	n	n	n
COC1=CC(=O)OC(c2cccc(Cl)c2)C1 (stereo not drawn)	n	x	n	x	n
Nc1c(C(=O)NCc2ccco2)sc2nc3c(cc12)C(=O)CCC3	n	28	n	n	n
O=C(OC12CCCN(C1)/C(=C/c1ccccc1)C2)C1CCCCC1 (stereo not drawn)	n	x	x	x	n
CCOC(=O)CC[C@@H]1CC[C@]2(CCCN(Cc3cccs3)C2)O1	n	x	x	x	n
NC(=O)C(CC(=O)O)NC(=O)[C@@H]1CCCNc2c(I)cc([N+](=O)[O-])cc2C(=O)N[C@@H](CO)C(=O)N[C@@H](Cc2ccc(O)cc2)C(=O)N1 (stereo partly drawn)	x	26	x	n	x
COc1ccccc1NS(=O)(=O)c1cc(NC(=O)Nc2ccc(Cl)cc2Cl)ccc1N1CCCCC1	n	34	n	n	n
